From ChEMBL document CHEMBL4334465, “SAR Studies on Aromatic Acylhydrazone-Based Inhibitors of Fungal Sphingolipid Synthesis as Next-Generation Antifungal Agents” (J Med Chem, 2019)
Values after ≈ are worked out from the molar mass of the structure shown.

Tests used:
Cryptococcus neoformans [1] = assay: Fungicidal activity against Cryptococcus neoformans H99 measured after 24 hrs by time-kill assay; format: functional, var grubii H99
Method in brief: (§1)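 Overnight C. neoformans washed in PBS and resuspended in HEPES-buffered YNB, pH 7.4. 2 × 10⁴ cells exposed to a range of drug concentrations in 10 mL with 0.5% DMSO final, at 37°C, 5% CO₂, shaking at 200 rpm. Aliquots sampled over 96 h, diluted and plated on YPD; CFU counted after 48 h at 30°C.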

Pichia kudriavzevii [2] = assay: Antifungal activity against fluconazole-resistant Candida krusei assessed as FICI in presence of voriconazole; format: functional
Method in brief: (§2)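 Checkerboard in 96-well plate. Test compound diluted 16 to 0.015 μg/mL (11 dilutions) against the partner drug in seven dilutions: fluconazole 12 to 0.19 μg/mL, caspofungin, itraconazole or voriconazole 8 to 0.007 μg/mL. Fractional inhibitory concentration index (FICI) calculated from the combinations.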

[Candida] auris [3] = Antifungal activity against Candida auris assessed as FICI in presence of voriconazole; format: functional, Candidozyma auris
Method in brief: (§3)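 Checkerboard combination scored by fractional inhibitory concentration index. Acylhydrazone serially diluted 16 to 0.015 μg/mL (11 dilutions). Partner drug in seven dilutions: fluconazole 12 to 0.19 μg/mL, amphotericin B 5 to 0.078 μg/mL, caspofungin, itraconazole or voriconazole 8 to 0.007 μg/mL.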

Candida parapsilosis [4] = assay: Antifungal activity against Candida parapsilosis assessed as FICI in presence of fluconazole; format: functional; method in brief: as §3
Candida albicans [5] = assay: Antifungal activity against Candida albicans assessed as FICI in presence of voriconazole; format: functional; method in brief: as §3
Pichia kudriavzevii [6] = assay: Antifungal activity against fluconazole-resistant Candida krusei assessed as FICI in presence of caspofungin; format: functional; method in brief: as §2
Cryptococcus neoformans [7] = assay: Antifungal activity against Cryptococcus neoformans H99 assessed as FICI in presence of voriconazole; format: functional, var grubii H99; method in brief: as §3
Pichia kudriavzevii [8] = assay: Antifungal activity against Candida krusei 6258 assessed as FICI in presence of itraconazole; format: functional; method in brief: as §3
Pichia kudriavzevii [9] = assay: Antifungal activity against multi-drug resistant Candida krusei measured after 24 to 72 hrs; format: functional
Method in brief: (§4)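 MIC by modified CLSI broth microdilution. Candida strains grown in YNB without ammonium sulfate or amino acids with 1% asparagine, pH 7.0, 2% glucose. Inoculum per CLSI M27A3. Compound serially diluted 32 to 0.03 μg/mL. Incubation 37°C, 5% CO₂, 24–72 h, then OD450. MIC80 taken as the lowest concentration giving 80% growth inhibition versus untreated control.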

Pichia kudriavzevii [10] = assay: Antifungal activity against Candida krusei 6258 assessed as FICI in presence of caspofungin; format: functional; method in brief: as §3
Pichia kudriavzevii [11] = assay: Antifungal activity against fluconazole-resistant Candida krusei assessed as FICI in presence of itraconazole; format: functional; method in brief: as §2
Cryptococcus neoformans [12] = assay: Antifungal activity against Cryptococcus neoformans H99 assessed as FICI in presence of amphotericin B; format: functional, var grubii H99; method in brief: as §3
Candida parapsilosis [13] = assay: Antifungal activity against Candida parapsilosis assessed as FICI in presence of voriconazole; format: functional; method in brief: as §3
[Candida] auris [14] = Antifungal activity against Candida auris assessed as FICI in presence of caspofungin; format: functional, Candidozyma auris; method in brief: as §3
[15] = Selectivity index, ratio of LD50 for human A549 cells to MIC80 for Cryptococcus neoformans H99; format: toxicity; details: read-out: Selectivity Index
Method in brief: (§5)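 SI = LD₅₀/MIC₈₀. Cytotoxicity: A549 or HepG2 cells (DMEM, 10% FBS, passage 7, 10⁵ cells/well) adhered 14 h, then exposed to 0.03–128 μg/mL for 24 or 48 h at 37°C, 5% CO₂; MTT 4 h, formazan dissolved in DMSO, read at 570 nm. MIC₈₀ against C. neoformans from broth microdilution in HEPES-buffered YNB, pH 7.0.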

[Candida] auris [16] = Antifungal activity against Candida auris assessed as FICI in presence of itraconazole; format: functional, Candidozyma auris; method in brief: as §3
Candida albicans [17] = assay: Antifungal activity against Candida albicans assessed as FICI in presence of caspofungin; format: functional; method in brief: as §3
Aspergillus fumigatus [18] = assay: Antifungal activity against Aspergillus fumigatus measured after 24 to 72 hrs; format: functional
Method in brief: (§6)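 Modified CLSI broth microdilution with inoculum per M27A3. Compounds were serially diluted 32 to 0.03 μg/mL. Media: C. neoformans in HEPES-buffered YNB without amino acids (pH 7.0, 2% glucose); Candida strains in YNB without ammonium sulfate or amino acids plus 1% asparagine (pH 7.0, 2% glucose); A. fumigatus in RPMI (pH 7.0, 2% glucose).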

Candida parapsilosis [19] = assay: Antifungal activity against Candida parapsilosis measured after 24 to 72 hrs; format: functional; details: Lodderomyces parapsilosis; method in brief: as §6
Aspergillus fumigatus [20] = assay: Antifungal activity against Aspergillus fumigatus assessed as FICI in presence of voriconazole; format: functional; method in brief: as §3
Candida parapsilosis [21] = assay: Antifungal activity against Candida parapsilosis assessed as FICI in presence of itraconazole; format: functional; method in brief: as §3
[Candida] auris [22] = Antifungal activity against Candida auris assessed as FICI in presence of fluconazole; format: functional, Candidozyma auris; method in brief: as §3
Pichia kudriavzevii [23] = assay: Antifungal activity against Candida krusei 6258 assessed as FICI in presence of voriconazole; format: functional; method in brief: as §3
Cryptococcus neoformans [24] = assay: Antifungal activity against Cryptococcus neoformans H99 assessed as FICI in presence of itraconazole; format: functional, var grubii H99; method in brief: as §3
[Candida] auris [25] = Antifungal activity against Candida auris measured after 24 to 72 hrs; format: functional; details: Candidozyma auris; method in brief: as §6
Aspergillus fumigatus [26] = assay: Antifungal activity against Aspergillus fumigatus assessed as FICI in presence of fluconazole; format: functional; method in brief: as §3
A549 = assay: Cytotoxicity against human A549 cells after 24 to 48 hrs by MTT assay; format: functional; details: read-out: LD50 (the source's name)
Method in brief: (§7)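 A549 and HepG2 kept in DMEM with 10% FBS and 1% pen-strep. At passage 7, seeded at 10⁵ cells/well and allowed to adhere 14 h. Compound added at 0.03–128 μg/mL, untreated wells as controls. Incubation 37°C, 5% CO₂ for 24 or 48 h. MTT (5 mg/mL in PBS) added for 4 h, formazan dissolved in DMSO, OD570.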

Cryptococcus neoformans [27] = assay: Fungicidal activity against Cryptococcus neoformans H99 measured up to 96 hrs by time-kill assay; format: functional, organism-based; details: var grubii H99; method in brief: as §1
Pichia kudriavzevii [28] = assay: Antifungal activity against Candida krusei measured after 24 to 72 hrs; format: functional; method in brief: as §4
Candida parapsilosis [29] = assay: Antifungal activity against Candida parapsilosis assessed as FICI in presence of caspofungin; format: functional; method in brief: as §3
Cryptococcus neoformans [30] = assay: Antifungal activity against Cryptococcus neoformans H99 measured after 24 to 72 hrs; format: functional; details: var grubii H99; method in brief: as §6
HepG2 = assay: Cytotoxicity against human HepG2 cells after 24 to 48 hrs by MTT assay; format: functional; details: read-out: LD50 (the source's name); method in brief: as §7
[31] = Selectivity index, ratio of LD50 for human HepG2 cells to MIC80 for Cryptococcus neoformans H99; format: toxicity; details: read-out: Selectivity Index; method in brief: as §5
Aspergillus fumigatus [32] = assay: Antifungal activity against Aspergillus fumigatus assessed as FICI in presence of itraconazole; format: functional; method in brief: as §3
Cryptococcus neoformans [33] = assay: Antifungal activity against Cryptococcus neoformans H99 assessed as FICI in presence of fluconazole; format: functional, var grubii H99; method in brief: as §3
Candida albicans [34] = assay: Antifungal activity against Candida albicans assessed as FICI in presence of itraconazole; format: functional; method in brief: as §3
Candida albicans [35] = assay: Antifungal activity against Candida albicans assessed as FICI in presence of fluconazole; format: functional; method in brief: as §3
Pichia kudriavzevii [36] = assay: Antifungal activity against Candida krusei 6258 assessed as FICI in presence of fluconazole; format: functional; method in brief: as §3
Candida albicans [37] = assay: Antifungal activity against Candida albicans measured after 24 to 72 hrs; format: functional; method in brief: as §6
Cryptococcus neoformans [38] = assay: Fungicidal activity against Cryptococcus neoformans H99 measured after 12 hrs by time-kill assay; format: functional, var grubii H99; method in brief: as §1

| SMILES | MFC100 (Cryptococcus neoformans [1]) [µg/mL] | fractional inhibitory concentration index (FICI) (Pichia kudriavzevii [2]) | fractional inhibitory concentration index (FICI) ([Candida] auris [3]) | fractional inhibitory concentration index (FICI) (Candida parapsilosis [4]) | fractional inhibitory concentration index (FICI) (Candida albicans [5]) | fractional inhibitory concentration index (FICI) (Cryptococcus neoformans [7]) | fractional inhibitory concentration index (FICI) (Pichia kudriavzevii [8]) | MIC80 (Pichia kudriavzevii [9]) [µg/mL] | fractional inhibitory concentration index (FICI) (Pichia kudriavzevii [10]) | fractional inhibitory concentration index (FICI) (Pichia kudriavzevii [11]) | fractional inhibitory concentration index (FICI) (Cryptococcus neoformans [12]) | fractional inhibitory concentration index (FICI) (Candida parapsilosis [13]) | fractional inhibitory concentration index (FICI) ([Candida] auris [14]) | selectivity ratio [15] | fractional inhibitory concentration index (FICI) ([Candida] auris [16]) | fractional inhibitory concentration index (FICI) (Candida albicans [17]) | MIC80 (Aspergillus fumigatus [18]) [µg/mL] | MIC80 (Candida parapsilosis [19]) [µg/mL] | fractional inhibitory concentration index (FICI) (Aspergillus fumigatus [20]) | fractional inhibitory concentration index (FICI) (Candida parapsilosis [21]) | also measured |
| --- | --- | --- | --- | --- | --- | --- | --- | --- | --- | --- | --- | --- | --- | --- | --- | --- | --- | --- | --- | --- | --- |
| O=C(N/N=C/c1cc(Br)cc(Br)c1O)c1ccc(Br)c(Br)c1 | 0.12 (≈ 0.216 µM) | 0.31 | 1.001 | 2.015 | 0.271 | 0.247 | 0.153 | 4 (≈ 7.2 µM) | 0.125 | 0.528 | 0.247 | 1.03 | 0.501 | 1070 | 1.12 | 0.5 | > 16 | 16 (≈ 28.8 µM) | 1.031 | 2.007 | fractional inhibitory concentration index (FICI) (Pichia kudriavzevii [6]): 0.121; fractional inhibitory concentration index (FICI) ([Candida] auris [22]): 1.001; fractional inhibitory concentration index (FICI) (Pichia kudriavzevii [23]): 0.254; fractional inhibitory concentration index (FICI) (Cryptococcus neoformans [24]): 0.247; MIC80 ([Candida] auris [25]): 16 µg/mL (≈ 28.8 µM); fractional inhibitory concentration index (FICI) (Aspergillus fumigatus [26]): 2; CC50 (A549): 64 µg/mL (≈ 115 µM); Activity (Cryptococcus neoformans [27]): Dose-dependent effect; MIC80 (Pichia kudriavzevii [28]): > 16 µg/mL; fractional inhibitory concentration index (FICI) (Candida parapsilosis [29]): 1.001; MIC80 (Cryptococcus neoformans [30]): 0.06 µg/mL (≈ 0.108 µM); CC50 (HepG2): 64 µg/mL (≈ 115 µM); selectivity ratio [31]: 1070; fractional inhibitory concentration index (FICI) (Aspergillus fumigatus [32]): 0.281; fractional inhibitory concentration index (FICI) (Cryptococcus neoformans [33]): 0.237; fractional inhibitory concentration index (FICI) (Candida albicans [34]): 0.37; fractional inhibitory concentration index (FICI) (Candida albicans [35]): 0.563; fractional inhibitory concentration index (FICI) (Pichia kudriavzevii [36]): 1; MIC80 (Candida albicans [37]): > 16 µg/mL |
| O=C(N/N=C/c1ccc(Br)cc1O)c1cc(Br)cc(Br)c1O | 0.12 (≈ 0.243 µM) | 0.018 | 0.252 | 1.015 | 0.375 | 0.24 | 0.183 | 0.25 (≈ 0.507 µM) | 2.002 | 0.023 | 0.261 | 0.135 | 2 | 533 | 0.18 | 0.508 | 4 (≈ 8.11 µM) | 2 (≈ 4.06 µM) | 0.188 | 0.508 | MFC100 (Cryptococcus neoformans [38]): 0.12 µg/mL (≈ 0.243 µM); fractional inhibitory concentration index (FICI) ([Candida] auris [22]): 0.531; fractional inhibitory concentration index (FICI) (Pichia kudriavzevii [23]): 0.129; fractional inhibitory concentration index (FICI) (Cryptococcus neoformans [24]): 0.247; MIC80 ([Candida] auris [25]): 0.5 µg/mL (≈ 1.01 µM); fractional inhibitory concentration index (FICI) (Aspergillus fumigatus [26]): 2; CC50 (A549): 32 µg/mL (≈ 64.9 µM); Activity (Cryptococcus neoformans [27]): Dose-dependent effect; MIC80 (Pichia kudriavzevii [28]): 0.25 µg/mL (≈ 0.507 µM); fractional inhibitory concentration index (FICI) (Candida parapsilosis [29]): 2; MIC80 (Cryptococcus neoformans [30]): 0.06 µg/mL (≈ 0.122 µM); CC50 (HepG2): 32 µg/mL (≈ 64.9 µM); selectivity ratio [31]: 533; fractional inhibitory concentration index (FICI) (Aspergillus fumigatus [32]): 1.016; fractional inhibitory concentration index (FICI) (Cryptococcus neoformans [33]): 0.24; fractional inhibitory concentration index (FICI) (Candida albicans [34]): 0.188; fractional inhibitory concentration index (FICI) (Candida albicans [35]): 2; fractional inhibitory concentration index (FICI) (Pichia kudriavzevii [36]): 0.501; MIC80 (Candida albicans [37]): 2 µg/mL (≈ 4.06 µM) |
